Activity calls are given as the source filed them. The calls are words filed in the database; no cut-off is given here.
What was measured:
ASPC1 [1] = experiment: Antiproliferative activity against human AsPC1 cells expressing K-Ras mutant at 0.5 to 10 uM after 2 days by trypan blue staining based assay; format: functional, cell-based
In short: (§1)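 Cells (AsPC-1, K-Ras mutant; or BxPC-3) were seeded at 1.0 × 10^4 per well and grown 1 d at 37 °C. The disulfide prodrug form was then added, and cells were incubated 2 days. At 0, 1 and 2 days after addition, cells were detached and stained with 0.4% trypan blue. Unstained (living) cells were counted.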

ASPC1 [2] = experiment: Antiproliferative activity against human AsPC1 cells expressing K-Ras mutant at 10 uM after 1 day in presence of DTT by trypan blue staining based assay; format: functional, cell-based
BXPC-3 = experiment: Antiproliferative activity against human BxPC3 cells at 0.5 to 10 uM after 2 days by trypan blue staining based assay; format: functional, cell-based; in short: as §1
[3] = Inhibition of human protein farnesyltransferase using dansyl peptide containing CAAX as substrate in presence of farnesyl pyrophosphate after 15 mins by fluorescence assay
ASPC1 [4] = experiment: Antiproliferative activity against human AsPC1 cells expressing K-Ras mutant after 2 days by trypan blue staining based assay; format: functional, cell-based; in short: as §1
Homo sapiens [5] = species: Homo sapiens; experiment: Inhibition of human protein farnesyltransferase assessed as enzyme activity in presence of Cu2+ ions (reference value: 49%); set-up: scale not given: the % may be the effect or the level left
Homo sapiens [6] = species: Homo sapiens; experiment: Inhibition of human protein farnesyltransferase assessed as enzyme activity in presence of Co2+ ions (reference value: 49%); set-up: scale not given: the % may be the effect or the level left
Homo sapiens [7] = species: Homo sapiens; experiment: Inhibition of human protein farnesyltransferase assessed as enzyme activity in presence of Zn2+ ions (reference value: 49%); set-up: scale not given: the % may be the effect or the level left
Homo sapiens [8] = species: Homo sapiens; experiment: Inhibition of human protein farnesyltransferase assessed as enzyme activity in presence of Ni2+ ions (reference value: 49%); set-up: scale not given: the % may be the effect or the level left
Homo sapiens [9] = species: Homo sapiens; experiment: Inhibition of human protein farnesyltransferase assessed as enzyme activity in presence of Fe2+ ions (reference value: 49%); set-up: scale not given: the % may be the effect or the level left
Homo sapiens [10] = species: Homo sapiens; experiment: Inhibition of human protein farnesyltransferase assessed as enzyme activity in presence of Ca2+ ions (reference value: 49%); set-up: scale not given: the % may be the effect or the level left

IC50 [3] [µM] | Activity (Homo sapiens [5]) [%] | Activity (Homo sapiens [6]) [%] | Activity (Homo sapiens [7]) [%] | Activity (Homo sapiens [8]) [%] | Activity (Homo sapiens [9]) [%] | Activity (Homo sapiens [10]) [%] | SMILES | Activity (ASPC1 [1]) | Activity (ASPC1 [2]) | Activity (BXPC-3) | Activity (ASPC1 [4])
0.9 | – | – | – | – | – | – | CC(C)=CCC/C(C)=C/CC/C(C)=C/COC(=O)Nc1cc(CNCCS)nc(CNCCS)c1 | Active | Active | Active | –
2 | – | – | – | – | – | – | CCCCCCCCCCCCOC(=O)Nc1cc(CNCCS)nc(CNCCS)c1 | – | Active | – | Dose-dependent effect
– | 47 | 66 | 100 | 67 | 38 | 48 | SCCNCc1cc(-c2cccc3ccccc23)cc(CNCCS)n1 | – | – | – | –
